Compound activity (PubChem BioAssay)
Compounds with a hit are over-represented: about 1.9% of the library has one in this group of screens.
UCH37 DUB inh: human UCH37 deubiquitinating enzyme inhibition. inhibition, % (no concentration beside the values). AID 588478. 0.33% of 330,000 active. purified proteasome/UCH37, Ub-AMC cleavage fluorescence;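 active = mean inhibition over replicate wells above about 20%, limit read from the data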;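 also: 0% = compound-free wells with enzyme and 100% = wells lacking proteasome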
Target sequence (Q9Y5K5 whole entry, looked up): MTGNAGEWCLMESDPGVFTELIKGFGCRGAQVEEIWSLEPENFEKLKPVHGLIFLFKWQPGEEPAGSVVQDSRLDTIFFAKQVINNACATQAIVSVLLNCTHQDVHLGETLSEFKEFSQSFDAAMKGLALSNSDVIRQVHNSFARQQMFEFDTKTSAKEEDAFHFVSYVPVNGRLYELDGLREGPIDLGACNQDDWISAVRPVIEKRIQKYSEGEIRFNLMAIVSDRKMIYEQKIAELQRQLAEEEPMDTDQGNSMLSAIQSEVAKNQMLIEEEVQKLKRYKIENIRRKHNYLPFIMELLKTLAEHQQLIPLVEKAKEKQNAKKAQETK
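system = Proteasome-associated human UCH37 deubiquitinase | amount = 0.15 nM proteasome as dispensed | medium = pH 7.4 Tris-HCl (50 mM) with ovalbumin, ATP-MgCl2, DTT | incubation = 30 min preincubation with enzyme, 25 min cleavage at room temperature | detection = AMC fluorescence 355/460 nm | read-out basis = percent inhibition | controls = no-proteasome and no-compound wells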
PG9 binder: PG9 antibody binding by small molecule; 0.43% of 360,000 active; AID 624416; TR-FRET gp120-PG9 antibody binding; inhibition, % at 6.7 µM; in the data active = inhibition above about 8.5%
beta cell repl: inducers of beta-cell replication in MIN6 cells | MIN6 cells proliferation, ATPlite luminescence, 48 h; cells starved in 0.2% serum; 100% = growth in 10% serum | proliferation, % at 10 µM | 0.29% of 330,000 active;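 active = compounds whose signal lies at least 3.5 SD above the mean of all wells on their plate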;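 also: 0% = DMSO-treated cells in low-serum medium and 100% = 10% serum control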
Rce1 inhib: blocks yeast Ras-converting enzyme; yeast membranes, quenched prenylated peptide cleavage fluorescence; Q03530; AID 2563; calls only; 0.27% of 290,000 active;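 active = fall in fluorescence gain of 50% or more versus controls, with final raw signal at or below 3038400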;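 also: plate controls were neutral control wells for no effect and wells lacking membranes for full effect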
Rev-erbA mod: Rev-erb alpha (human) modulation. Rev-erbα–FITC-DNA binding, fluorescence polarization, 90 min. activity, % at 10 µM. 0.79% of 370,000 active;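 active = activity above about 14%, limit read from the data; passing the limit was not always enough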;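 also: 0% = DMSO wells with 35 nM protein and 100% = DMSO wells with 750 nM protein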
CR mimetic SO: lowers age-related superoxide in aged yeast cells | S. cerevisiae aged cells, superoxide DHE fluorescence; active compounds read low | superoxide response (% of plate mean), % at 10 µM | 0.18% of 330,000 active;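 active = superoxide response under a set limit, about three screen SD below normal, cut at about 65% in these data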;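 also: yeast aged for seven days with compound at 30 °C before DHE staining; 100% = average MFI of all compound-treated wells on the plate with controls excluded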
* marks the source's active call; other numbers are inactive results; i = inactive; · = no result given; + = active, no number.

SMILES	UCH37 DUB inh	PG9 binder	beta cell repl	Rce1 inhib	Rev-erbA mod	CR mimetic SO
COc1ccc(C(C)=NN=C(N)N)c(O)c1	1.5	·	·	·	·	·
COc1ccc(OCc2ccc(C=NNC(=O)c3sccc3C)o2)cc1	2.3	·	·	·	·	·
COc1cccc(-c2cc(C(F)(F)F)n3ncc(S(=O)(=O)c4ccccc4)c3n2)c1	i	1.4	2.0	+	0.9	91.0
Cc1cc(=O)oc2cc(OCC(=O)OCC(=O)Nc3ccc4ccccc4c3)ccc12	-33.9	1.3	-1.5	i	-3.1	89.9
COc1ccc(CNC(=O)C2(CC3CC(c4ccccc4)=NO3)CCN(C(=O)C3CCCC3)CC2)cc1 (centres undefined)	30.5*	-1.1	-1.8	i	2.4	93.5
CCC(O)=NS(=O)(=O)c1ccc(N=NN(C)C)cc1	8.2	·	·	·	·	·
COc1ccc(CN2CCCCC2C(=O)Nc2ccc(OC)c(OCC(C)C)c2)cc1OC (centres undefined)	2.4	-1.4	0.6	+	-5.9	116.8
Fc1ccc(C=NNC2=Nc3cccc4cccc2c34)cc1	3.0	·	·	·	·	·
Cc1ccc2c(c1)C(=O)C(=O)N2CCCOc1ccccc1	3.6	-1.6	-5.7	+	-6.0	108.5
COc1cc(OC)cc(-c2c(Sc3ccccc3)c3cc(-c4cnc(N5CCOCC5)nc4)ccc3n2C)c1	·	0.4	·	·	9.1	·
Cc1nn(C(=O)CN2C(=O)c3ccccc3C2=O)c(C)c1Br	27.9*	0.5	-0.4	i	0.6	108.1
CC(=O)NC(c1cccs1)c1cc([N+](=O)[O-])c2cccnc2c1O (centres undefined)	20.4*	-0.3	·	i	-1.2	121.5
Cc1cccnc1NC(=O)c1c(O)c2cccc3c2n(c1=O)CCC3	0.7	-0.2	-2.5	i	-1.2	86.3
CCOC(=O)c1cc2c(=O)n3cccc(C)c3nc2n(CC(C)C)c1=NC(=O)c1ccco1	-150.1	-1.2	-0.9	+	-5.1	108.2
CON=C(C(=O)O)c1csc(NN=C(C)C)n1	5.8	·	·	·	·	·
CN(C)C=Nc1nc(-c2ccc3c(c2)OCO3)cs1	25.7*	·	·	·	·	·
Nc1c(-c2ccc(Cl)cc2)nnn1-c1ccccc1	5.2	2.1	-0.6	·	0.8	113.6
O=C(Nc1ccc(Cl)cc1)c1ccc2c(c1)S(=O)(=O)c1ccccc1C2=O	27.5*	-0.9	-3.2	i	-2.5	86.8
Clc1ccc(CN2CCc3c([nH]c4ccccc34)C2)cc1Cl	·	1.0	-5.2	+	3.0	103.5
COc1ccccc1N(/N=C1\Sc2ccccc2C1=O)C(C)=O	·	-1.2	-3.6	i	-2.0	84.1
CC(=O)NN1C(=O)c2ccccc2NC1c1ccoc1 (centres undefined)	-406.7	2.1	-0.2	+	-8.5	78.6
COc1ccc(CC(=O)OCC(=O)Nc2cccc(Cl)c2)cc1	0.8	-2.2	-0.2	i	-4.5	100.5
O=C1Cc2ccccc2C(=O)N1Cc1ccccc1	26.3*	0.7	-2.4	i	-0.4	75.3
COc1ccccc1NC(=O)CN(c1ccccc1C)S(C)(=O)=O	1.2	-0.5	-2.5	i	-1.6	106.2
COc1ccc(C(C)=NNC(=O)CNC(=O)C(c2ccccc2)c2ccccc2)c(OC)c1	0.9	·	·	·	·	·
SMILES	UCH37 DUB inh	PG9 binder	beta cell repl	Rce1 inhib	Rev-erbA mod	CR mimetic SO
Nc1nonc1-n1nnc(C(=O)NN=Cc2ccccc2)c1CSc1ccc(Cl)cc1	-4.1	·	·	·	·	·
O=C(CSCCc1ccccn1)Nc1cccnc1	23.1*	0.5	0.0	i	0.0	98.6
N#Cc1cc2c(nc1SCc1cccnc1)CCC2	1.3	-4.5	-1.1	i	-0.8	93.0
CC(C)=C(NC(=O)c1ccccc1)C(=O)NN=Cc1ccc(O)cc1	2.7	·	·	·	·	·
CC(C)(C)c1ccc(S(=O)(=O)NCC(=O)Nc2ccc(-c3nc4ccccc4s3)cc2)cc1	-29.1	8.9*	-3.6	i	11.9	112.1
C/C(=N\Nc1ncnc2sc(C)c(C)c12)c1ccccn1	·	0.2	-3.9	i	9.8	35.8*
COc1nnc(-c2ccc(C)cc2)c2ccccc12	1.7	0.9	-2.2	i	10.7	102.8
CC(C)(C)OC(=O)N1CCC(NC(=O)c2nc[nH]c2C(=O)N2CCN(C(=O)OC(C)(C)C)CC2)CC1	-1.9	0.6	-0.1	·	-4.5	115.1
Cc1ccc(-n2c(SCC(=O)c3ccc4c(c3)OCO4)nc3ccccc3c2=O)cc1	·	·	·	·	-3.0	·
CC1(C)Cc2ccccc2C(=O)N1	25.7*	1.1	1.9	i	-3.1	94.6
Cc1occc1C(=O)NN=Cc1ccc[nH]1	9.2	·	·	·	·	·
